Results on 8 compounds are retold here after ChEMBL document CHEMBL3585274, “Antiviral Activity of Diterpene Esters on Chikungunya Virus and HIV Replication” (J Nat Prod, 2015).

Series [1] is described as follows: Selectivity index, CC50 for african green monkey Vero cells to EC50 for HIV1 3B. It counts as toxicity, cell-based. As to conditions: read-out: Ratio CC50/EC50. In short, it runs like this:
(§1)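 SI = CC50 in Vero cells ÷ EC50 against HIV-1 IIIB or HIV-2 ROD. CC50 is the 50% antimetabolic concentration from MTS dose−response in Vero. EC50 is from the MT-4/MTT 5-day antiviral assay.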

The test system of series [2] is Human immunodeficiency virus 1. In words: Antiviral activity against HIV1 3B infected in MT4 cells assessed as cell viability after 5 days by MTT assay. It counts as functional, organism-based. Particulars: Human immunodeficiency virus 1, 3B, MT4, 120 h. In short, it runs like this:
(§2)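 MT-4 cells ([…] cells/mL suspension) infected with HIV-1 IIIB or HIV-2 ROD at 100−300 CCID50, with mock-infected wells run in parallel. Serial 5-fold compound dilutions in triplicate wells. Viability by MTT after 5 days, absorbance at 540 and 690 nm, median OD of three wells. Median ± median absolute deviation from ≥3 independent assays.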
Background: Tetrazolium assays rely on reduction of a dye to a coloured formazan, in cell work by metabolically active cells.

Series [3] deals with Human immunodeficiency virus 2. In words: Antiviral activity against HIV2 ROD infected in MT4 cells assessed as cell viability after 5 days by MTT assay. As to conditions: Human immunodeficiency virus 2, ISOLATE ROD, MT4, 120 h. It counts as functional, organism-based. In short, it runs like this: as §2
A short description of series [4]: Selectivity index, CC50 for african green monkey Vero cells to EC50 for HIV2 ROD. As to conditions: read-out: Ratio CC50/EC50. It counts as toxicity, cell-based. In short, it runs like this:
as §1

For series [5], the system named is Chikungunya virus. The experiment in a line: Antiviral activity against chikungunya virus Indian ocean strain 899 infected in Vero cells assessed as virus-induced cytopathic effect after 6 to 7 days. It counts as functional, cell-based. Particulars: Indian ocean strain 899, Vero. For orientation: Cytopathic effects are the visible damage that an infection or toxin causes in cultured cells.

Series [6] in a line: Selectivity index, CC50 for african green monkey Vero cells to EC50 for chikungunya virus Indian ocean strain 899. It counts as toxicity, cell-based. As to conditions: read-out: Ratio CC50/EC50.

For the compound `Cc1cn([C@H]2C[C@H](N=[N+]=[N-])[C@@H](CO)O2)c(=O)[nH]c1=O` [ZIDOVUDINE], the selectivity ratio in series [1] is 3520; in series [4] it was > 4180. The EC50 in series [2] was 7100 nM; in series [3], 6000 nM.
As to `CCCCCCCCCC(=O)O[C@@H]1[C@@H](C)[C@@]2(O)[C@@H](C=C(CO)C[C@]3(O)C(=O)C(C)=C[C@@H]23)[C@@H]2C(C)(C)[C@]12O`, the figures for the selectivity ratio in series [1] and in series [6] were 4 and 1.5, respectively. Besides, the values for the EC50 in series [5], in series [2] and in series [3] were 4900 nM, 4900 nM and 2000 nM, respectively.
On to `CCCCCCCCC(=O)O[C@@H]1[C@@H](C)[C@@]2(O)[C@@H](C=C(COC(=O)Cc3ccc(O)c(OC)c3)C[C@]3(O)C(=O)C(C)=C[C@@H]23)[C@@H]2C(C)(C)[C@]12OC(=O)CCCCCCCC`, for which the results for the selectivity ratio in series [1] and in series [6] were 483 and 3.7, respectively. The EC50 amounted to 600 nM in series [5], 36 nM in series [2] and 4 nM in series [3].
Regarding `CCCCCCCCCC(=O)O[C@@]12[C@H](O)[C@@H](C)[C@@]3(O)[C@@H](C=C(CO)C[C@]4(O)C(=O)C(C)=C[C@@H]34)[C@@H]1C2(C)C`, the selectivity ratio in series [1] was found to be 130; in series [6], 9.7. The EC50 came to 2200 nM in series [5], 900 nM in series [2] and 150 nM in series [3].
On to `CCCCCCCCCCCCCC(=O)O[C@@H]1[C@@H](C)[C@@]2(O)[C@@H](C=C(C=O)C[C@]3(O)C(=O)C(C)=C[C@@H]23)[C@@H]2C(C)(C)[C@]12OC(C)=O`, for which the selectivity ratio in series [1] turned out to be 5; in series [6] it was 5.9. The figures for the EC50 in series [5], in series [2] and in series [3] were 700 nM, 3300 nM and 1200 nM, respectively.
On the same counts, the results for `CCCC(=O)O[C@@H]1[C@@H](C)[C@@]2(O)[C@@H](C=C(CO)C[C@]3(O)C(=O)C(C)=C[C@@H]23)[C@@H]2C(C)(C)[C@]12OC(=O)CCC` are 3160, 2.1, 1800 nM, 79 nM and 14 nM.
For `C/C=C(/C)C(=O)O[C@H]1C(C)=C[C@]23C(=O)[C@@H](C=C(CO)[C@@H](O)[C@]12O)[C@H]1[C@@H](C[C@H]3C)C1(C)C` [INGENOL MEBUTATE], the selectivity ratio in series [1] was determined as 7850; in series [6] it was 2.3. The EC50 in series [5] turned out to be 22900 nM; in series [2], 17 nM; in series [3], 9 nM.
Consider `CC1=C[C@H]2[C@@]3(O)[C@H](C)[C@@H](O)[C@]4(O)[C@H]([C@@H]3C=C(CO)C[C@]2(O)C1=O)C4(C)C` [PHORBOL], for which the selectivity ratio in series [1] and in series [6] was > 1 throughout. Further, the EC50 in series [5], in series [2] and in series [3] was > 343000 nM throughout.

The EC50 is the midpoint of the concentration-response curve.
